Data from ChEMBL document CHEMBL1150162, “Antimicrobial activities of naphthazarins from Arnebia euchroma” (2002).
Values after ≈ are worked out from the molar mass of the structure shown. Active and inactive are the calls of the source. The rule behind the calls is not given here.

Legend:
[1] = system: Enterococcus faecium; test: Ratio of MBC to MIC for vancomycin-resistant Enterococcus faecium F935 expressing VanA; assay type: functional
[2] = system: Enterococcus faecium; test: Antibacterial activity against vancomycin-resistant Enterococcus faecium F935 expressing VanA after 24 hrs by broth microdilution method; assay type: functional; conditions: F935, 24 h
Method in brief: (§1)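 2-fold serial dilutions of test agent in LB broth, DMSO under 5% final. Inoculum about 5 × 10^5 CFU/mL, confirmed by LB agar plating. Incubated 24 h at 35 °C in ambient air. MIC is the lowest concentration with no visible growth. Three repeats; oxacillin, vancomycin and chloramphenicol as positive controls.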

[3] = system: Staphylococcus aureus; test: Antibacterial activity against methicillin-resistant Staphylococcus aureus 8-8S after 24 hrs by broth microdilution method; assay type: functional
Method in brief: as §1, with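 “in […]” for “in LB”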

[4] = system: Enterococcus faecalis; test: Antibacterial activity against vancomycin-resistant Enterococcus faecalis CKU-17 expressing VanB after 48 hrs by broth microdilution method; assay type: functional
[5] = system: Enterococcus faecalis; test: Antibacterial activity against Enterococcus faecalis after 24 hrs by broth microdilution method; assay type: functional; method in brief: as §1
[6] = system: Staphylococcus aureus; test: Antibacterial activity against methicillin-resistant Staphylococcus aureus 8-8S after 48 hrs by broth microdilution method; assay type: functional
[7] = system: Enterococcus faecalis; test: Antibacterial activity against Enterococcus faecalis after 48 hrs by broth microdilution method; assay type: functional
[8] = system: HeLa; test: Cytotoxicity against human HeLa cells after 48 hrs by MTT assay; assay type: functional; conditions: read-out: CD50 (the source's name)
Method in brief: (§2)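 Cells seeded at 5 × 10^3 per well, grown 24 h, then given 2-fold dilutions of sample for 48 h. Medium replaced with serum-free medium, MTT added (5 mg/mL stock) for 2 h at 37 °C, formazan dissolved in DMSO, OD read at 550 nm. CD50 is the concentration giving 50% reduction in net cell increase. Quadruplicate, repeated at least twice.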

[9] = system: Escherichia coli; test: Antibacterial activity against Escherichia coli up to 100 ug/mL after 24 hrs by broth microdilution method; assay type: functional, organism-based
Method in brief: (§3)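 Broth microdilution with 2-fold serial dilutions in LB broth, compounds from DMSO stocks (DMSO below 5% final), inoculum about 5 × 10^5 CFU/mL. Incubated 24 h at 35 °C in ambient air. MIC is the lowest concentration with no visible growth. Experiments repeated three times.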

[10] = system: Pseudomonas aeruginosa; test: Antibacterial activity against Pseudomonas aeruginosa up to 100 ug/mL after 24 hrs by broth microdilution method; assay type: functional, organism-based; method in brief: as §3
[11] = system: Enterococcus faecalis; test: Antibacterial activity against vancomycin-resistant Enterococcus faecalis CKU-17 expressing VanB after 24 hrs by broth microdilution method; assay type: functional; conditions: CKU-17, 24 h; method in brief: as §1
[12] = system: OVCAR-3; test: Cytotoxicity against human OVCAR-3 cells after 48 hrs by MTT assay; assay type: functional; conditions: OVCAR-3, 48 h, read-out: CD50 (the source's name); method in brief: as §2
[13] = system: Enterococcus faecium; test: Antibacterial activity against vancomycin-resistant Enterococcus faecium F935 expressing VanA after 48 hrs by broth microdilution method; assay type: functional
[14] = system: Staphylococcus aureus; test: Antibacterial activity against Staphylococcus aureus after 48 hrs by broth microdilution method; assay type: functional
[15] = system: Staphylococcus aureus; test: Ratio of MBC to MIC for Staphylococcus aureus; assay type: functional
[16] = system: HepG2; test: Cytotoxicity against human HepG2 cells after 48 hrs by MTT assay; assay type: functional; conditions: HepG2, 48 h, read-out: CD50 (the source's name); method in brief: as §2
[17] = system: Enterococcus faecalis; test: Ratio of MBC to MIC for Enterococcus faecalis; assay type: functional
[18] = system: Staphylococcus aureus; test: Antibacterial activity against Staphylococcus aureus after 24 hrs by broth microdilution method; assay type: functional
Method in brief: as §1, with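 “in […]” for “in LB”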

Structure (SMILES): CC[C@@H](C)C(=O)O[C@@H](CC=C(C)C)C1=CC(=O)c2c(O)ccc(O)c2C1=O
- Ratio [1]: <=2
- MIC [2]: 3.13 µg/mL (≈ 8.4 µM)
- MIC [3]: 3.13 µg/mL (≈ 8.4 µM)
- MBC ([4]; CKU-17, 48 h): 6.25 µg/mL (≈ 16.8 µM)
- MIC [5]: 3.13 µg/mL (≈ 8.4 µM)
- MBC [6]: 3.13 µg/mL (≈ 8.4 µM)
- MBC [7]: 6.25 µg/mL (≈ 16.8 µM)
- CC50 [8]: 3.9 µg/mL (≈ 10.5 µM)
- Activity [9]: inactive
- Activity [10]: inactive
- MIC [11]: 3.13 µg/mL (≈ 8.4 µM)
- CC50 [12]: 1.7 µg/mL (≈ 4.56 µM)
- MBC ([13]; F935, 48 h): 6.25 µg/mL (≈ 16.8 µM)
- MBC [14]: 1.56 µg/mL (≈ 4.19 µM)
- Ratio [15]: <=2
- CC50 [16]: 5 µg/mL (≈ 13.4 µM)
- Ratio [17]: <=2
- MIC [18]: 1.56 µg/mL (≈ 4.19 µM)

Structure (SMILES): CC(C)=CC[C@H](OC(=O)/C=C/c1ccc2c(c1)OCO2)C1=CC(=O)c2c(O)ccc(O)c2C1=O
- MIC [2]: 50 µg/mL (≈ 108 µM)
- MIC [3]: 50 µg/mL (≈ 108 µM)
- MBC ([4]; CKU-17, 48 h): 50 µg/mL (≈ 108 µM)
- MIC [5]: 100 µg/mL (≈ 216 µM)
- MBC [6]: 50 µg/mL (≈ 108 µM)
- MBC [7]: > 100 µg/mL
- CC50 [8]: 1.5 µg/mL (≈ 3.24 µM)
- Activity [9]: inactive
- Activity [10]: inactive
- MIC [11]: 50 µg/mL (≈ 108 µM)
- CC50 [12]: 1 µg/mL (≈ 2.16 µM)
- MBC ([13]; F935, 48 h): 50 µg/mL (≈ 108 µM)
- MBC [14]: 100 µg/mL (≈ 216 µM)
- CC50 [16]: 2.1 µg/mL (≈ 4.54 µM)
- MIC [18]: 50 µg/mL (≈ 108 µM)

Structure (SMILES): CC(=O)O[C@H](CC=C(C)C)C1=CC(=O)c2c(O)ccc(O)c2C1=O [ACETYLSHIKONIN]
- Ratio [1]: <=2
- MIC [2]: 6.25 µg/mL (≈ 18.9 µM)
- MIC [3]: 1.56 µg/mL (≈ 4.72 µM)
- MBC ([4]; CKU-17, 48 h): 6.25 µg/mL (≈ 18.9 µM)
- MIC [5]: 3.13 µg/mL (≈ 9.48 µM)
- MBC [6]: 1.56 µg/mL (≈ 4.72 µM)
- MBC [7]: 3.13 µg/mL (≈ 9.48 µM)
- Activity [9]: inactive
- Activity [10]: inactive
- MIC [11]: 6.25 µg/mL (≈ 18.9 µM)
- MBC ([13]; F935, 48 h): 6.25 µg/mL (≈ 18.9 µM)
- MBC [14]: 1.56 µg/mL (≈ 4.72 µM)
- Ratio [15]: <=2
- Ratio [17]: <=2
- MIC [18]: 1.56 µg/mL (≈ 4.72 µM)

Structure (SMILES): O=C(N[C@H](CO)[C@H](O)c1ccc([N+](=O)[O-])cc1)C(Cl)Cl [CHLORAMPHENICOL]
- MIC [2]: 6.25 µg/mL (≈ 19.3 µM)
- MBC [4]: inactive
- MIC [5]: 6.25 µg/mL (≈ 19.3 µM)
- MBC [7]: inactive
- MIC [11]: 6.25 µg/mL (≈ 19.3 µM)
- MBC [13]: inactive

Structure (SMILES): CC(C)=CC[C@H](OC(=O)/C=C/c1ccccc1)C1=CC(=O)c2c(O)ccc(O)c2C1=O [CINNAMOYL ALKANNIN]
- MIC [2]: 25 µg/mL (≈ 59.7 µM)
- MIC [3]: 50 µg/mL (≈ 119 µM)
- MBC ([4]; CKU-17, 48 h): 100 µg/mL (≈ 239 µM)
- MIC [5]: 100 µg/mL (≈ 239 µM)
- MBC [6]: > 100 µg/mL
- MBC [7]: > 100 µg/mL
- CC50 [8]: 3.6 µg/mL (≈ 8.6 µM)
- Activity [9]: inactive
- Activity [10]: inactive
- MIC [11]: 25 µg/mL (≈ 59.7 µM)
- CC50 [12]: 2.4 µg/mL (≈ 5.74 µM)
- MBC ([13]; F935, 48 h): 100 µg/mL (≈ 239 µM)
- MBC [14]: 100 µg/mL (≈ 239 µM)
- CC50 [16]: 3.8 µg/mL (≈ 9.08 µM)
- MIC [18]: 50 µg/mL (≈ 119 µM)

Structure (SMILES): Cc1onc(-c2ccccc2)c1C(=O)N[C@@H]1C(=O)N2[C@@H]1SC(C)(C)[C@@H]2C(=O)O [OXACILLIN]
- MIC [2]: > 100 µg/mL
- MIC [3]: > 100 µg/mL
- MBC [4]: inactive
- MIC [5]: 25 µg/mL (≈ 62.3 µM)
- MBC [6]: inactive
- MBC [7]: 50 µg/mL (≈ 125 µM)
- MIC [11]: > 100 µg/mL
- MBC [13]: inactive
- MBC [14]: 0.39 µg/mL (≈ 0.971 µM)
- MIC [18]: 0.39 µg/mL (≈ 0.971 µM)

Structure (SMILES): CC(C)=CC[C@@H](O)C1=CC(=O)c2c(O)ccc(O)c2C1=O [SHIKONIN]
- Ratio [1]: <=2
- MIC [2]: 50 µg/mL (≈ 173 µM)
- MIC [3]: 6.25 µg/mL (≈ 21.7 µM)
- MBC ([4]; CKU-17, 48 h): 50 µg/mL (≈ 173 µM)
- MIC [5]: 50 µg/mL (≈ 173 µM)
- MBC [6]: 12.5 µg/mL (≈ 43.4 µM)
- MBC [7]: 50 µg/mL (≈ 173 µM)
- Activity [9]: inactive
- Activity [10]: inactive
- MIC [11]: 25 µg/mL (≈ 86.7 µM)
- MBC ([13]; F935, 48 h): 50 µg/mL (≈ 173 µM)
- MBC [14]: 12.5 µg/mL (≈ 43.4 µM)
- Ratio [15]: <=2
- Ratio [17]: <=2
- MIC [18]: 6.25 µg/mL (≈ 21.7 µM)

Structure (SMILES): CN[C@H](CC(C)C)C(=O)N[C@H]1C(=O)N[C@@H](CC(N)=O)C(=O)N[C@H]2C(=O)N[C@H]3C(=O)N[C@H](C(=O)N[C@H](C(=O)O)c4cc(O)cc(O)c4-c4cc3ccc4O)[C@H](O)c3ccc(c(Cl)c3)Oc3cc2cc(c3O[C@@H]2O[C@H](CO)[C@@H](O)[C@H](O)[C@H]2O[C@H]2C[C@](C)(N)[C@H](O)[C@H](C)O2)Oc2ccc(cc2Cl)[C@H]1O [VANCOMYCIN]
- MIC [2]: > 100 µg/mL
- MIC [3]: 1.56 µg/mL (≈ 1.08 µM)
- MBC [4]: inactive
- MIC [5]: 3.13 µg/mL (≈ 2.16 µM)
- MBC [6]: 1.56 µg/mL (≈ 1.08 µM)
- MBC [7]: inactive
- MIC [11]: > 100 µg/mL
- MBC [13]: inactive
- MBC [14]: 1.56 µg/mL (≈ 1.08 µM)
- MIC [18]: 1.56 µg/mL (≈ 1.08 µM)
